Experimental data taken from PMC6588464 (Cell chemical biology, 2019).
pIC50, pKi: −log10 of the molar value.

What was measured:
Jurkat cells = assay: Proliferation assay, Cell Titer Glo; format: cell-based, human; settings: 72 h, highest concentrations
Method in brief: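 Jurkat cells at 2 × 10^4 cells/mL were exposed 72 h to compound at final concentrations from 20μM to 600pM. Viability was read by CellTiter-Glo luminescence, and IC50 was fitted by nonlinear regression. Run in triplicate.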

HAP1 cells [1] = assay: LIVE/DEAD dye staining in HAP1 cells; format: cell-based, human; settings: HAP1 WT and CDK7-C312S, 72 hours
Method in brief: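 HAP1 WT and CDK7-C312S cells were plated at 500 cells/well and allowed to adhere 24 h before a dilution series of test compound. Cells were analysed at time of dosing and after 72 h. After a 1 h EdU pulse they were stained with LIVE/DEAD Far Red (1:2000), then fixed with 3.7% formaldehyde for 30 min. Mean dye intensity within Hoechst nuclear masks classified cells as live or dead. Technical duplicates, biological triplicate.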

cyclin K- CDK12/13 = settings: HAP1 cells, 6 hours
CDK7-cyclin H [2] = assay: Competitive bioTHZ1 pulldown in HAP1 cells; format: cell-based, human; settings: for time required for equivalent engagement of CDK7 (>50%): compared with 30 min for YKL-5-124
HAP1 cells [3] = assay: Growth rate inhibition; format: cell-based, human; settings: for GRmax: HAP1 wild-type, 72 hours
Method in brief: (§1)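 HAP1 WT or CDK7-C312S cells were seeded at 500 cells/well, adhered 24 h, then treated with a dilution series for 72 h. Live cells were identified by a dead-cell stain and Hoechst nuclear segmentation and counted at dosing and at 72 h. Counts were normalised to same-plate DMSO controls to give growth rate inhibition (GR) values. Technical duplicates in biological triplicate.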

[4] = test system: CDK7-C312S expressing HAP1 cells; assay: Growth rate inhibition; format: cell-based, human; settings: for GRmax in CDK7-C312S cells: HAP1 CDK7-C312S, 72 hours
Method in brief: as §1

CDK7 [5] = assay: KiNativ profiling in Jurkat cells; format: cell-based, human; settings: 1μM, 6 hours
Method in brief: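 Jurkat cells were treated 6 h with 1μM compound or DMSO, then sonicated in 50 mM HEPES pH 7.5, 150 mM NaCl, 0.1% Triton X-100 with phosphatase inhibitors. Cleared lysate was labelled 10 min with 20 μM desthiobiotin-ATP acyl-nucleotide probe, denatured, alkylated and trypsin-digested for 1 h at 37°C. Probe-labelled peptides were captured on streptavidin and quantified by mass spectrometry as probe-binding block versus DMSO.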

CDK7-cyclin H [6] = assay: Competitive bioTHZ1 pulldown in Jurkat cells; format: cell-based, human; settings: Jurkat cells versus HAP1 cells
phospho-CDK1(T161) = assay: Western blot of CDK1 T-loop phosphorylation in HAP1 cells; format: cell-based, human; settings: for effect on CDK1 T-loop phosphorylation: HAP1 WT, 24 hours, 125 nM to 2 μM YKL-5-124 or 2 μM YKL-5-167
Method in brief: (§2)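 HAP1 WT and CDK7-C312S cells were treated 24 h across a concentration range, or with 2μM over a time course. Cells were lysed 30 min on ice in RIPA (50mM Tris-HCl, 150 mM NaCl, 1% NP-40, 0.5% deoxycholate, 0.1% SDS, pH 7.4) with protease/phosphatase inhibitors and nuclease. Blots were probed for phospho-T161 CDK1, phospho-T160 CDK2 and the total proteins, and detected with infrared-labelled secondaries.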

CDK2(T160) = assay: Western blot of CDK2 T-loop phosphorylation in HAP1 cells; format: cell-based, human; settings: HAP1 WT, 24 hours, 125 nM to 2 μM YKL-5-124 or 2 μM YKL-5-167
Method in brief: as §2

CDK7 [7] = format: cell-based, Human; settings: at 10μM, Hela cells treated 6 hours, wild-type CDK7
Method in brief: (§3)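 HeLa cells stably expressing FLAG-tagged wild-type or C312S CDK7 were treated 6 h with compound or DMSO and lysed. Substrate was 1 μg RPB1 with 25 μM ATP plus 10 μCi 32P-ATP. Read-out was SDS-PAGE and phosphorimaging.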

HAP1 cells [8] = assay: Cell cycle analysis; format: cell-based, human; settings: HAP1 WT, 72 hours
Method in brief: (§4)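 HAP1 WT and CDK7-C312S clones were seeded at 500 cells/well and allowed to adhere 24 h, then given a compound dilution series. Cells were analysed at dosing and after 72 h: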

CDK12/13 = settings: ref Zhang et al., 2016; Gao et al., 2018; cited from earlier work
CDK7-C312S cells = format: cell-based, human; settings: 500nM, 24 hr
Method in brief: (§5)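 HAP1 WT or CDK7-C312S cells (1×106) were treated 24 h with 500nM or 2μM compound, alone or combined with a 250nM CDK12/13 inhibitor, with DMSO controls. RNA-seq was run in triplicate and genes were called differentially expressed at log2 fold change >1.5. Gene-set overlap between treatments was scored by Jaccard similarity index.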

CDK7/CycH/Mat1 = CDK7/CycH/Mat1 (Homo sapiens, UniProt P50613); assay: Covalent inhibition kinetics, peptide substrate mobility shift assay; format: biochemical
CDK7/CycH/Mat1, sequence (P50613 whole entry): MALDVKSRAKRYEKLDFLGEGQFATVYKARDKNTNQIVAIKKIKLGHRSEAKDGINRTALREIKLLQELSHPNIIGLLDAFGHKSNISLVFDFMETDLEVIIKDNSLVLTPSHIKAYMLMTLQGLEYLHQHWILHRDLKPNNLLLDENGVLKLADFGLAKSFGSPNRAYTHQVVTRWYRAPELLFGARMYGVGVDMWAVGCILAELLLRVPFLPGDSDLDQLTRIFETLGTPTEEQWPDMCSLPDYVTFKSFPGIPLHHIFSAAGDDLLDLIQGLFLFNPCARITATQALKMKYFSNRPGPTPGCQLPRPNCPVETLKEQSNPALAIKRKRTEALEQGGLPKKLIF
CDK7/CycH/Mat1, sequence (P51946 whole entry partner): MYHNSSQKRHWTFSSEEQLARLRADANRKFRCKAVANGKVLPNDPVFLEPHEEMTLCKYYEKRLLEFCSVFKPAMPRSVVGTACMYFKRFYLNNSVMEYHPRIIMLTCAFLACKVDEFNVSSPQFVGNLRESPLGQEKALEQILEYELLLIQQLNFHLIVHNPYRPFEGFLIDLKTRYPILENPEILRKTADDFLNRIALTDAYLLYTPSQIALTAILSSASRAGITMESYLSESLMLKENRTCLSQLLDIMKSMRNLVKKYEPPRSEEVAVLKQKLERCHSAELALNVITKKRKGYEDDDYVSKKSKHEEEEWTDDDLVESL
CDK7/CycH/Mat1, sequence (P51948 whole entry partner): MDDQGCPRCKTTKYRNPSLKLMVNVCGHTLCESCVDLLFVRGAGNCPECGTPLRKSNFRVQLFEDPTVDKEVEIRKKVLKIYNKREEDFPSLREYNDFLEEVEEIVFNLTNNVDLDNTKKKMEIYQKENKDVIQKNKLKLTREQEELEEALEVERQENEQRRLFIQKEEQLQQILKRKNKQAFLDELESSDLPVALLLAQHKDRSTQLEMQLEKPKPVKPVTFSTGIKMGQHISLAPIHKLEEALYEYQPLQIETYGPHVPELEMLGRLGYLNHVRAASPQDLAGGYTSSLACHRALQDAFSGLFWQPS

CDK12 = assay: Radioactive in vitro kinase assay at 1 mM ATP; format: biochemical; settings: ATP 1mM, at the concentrations tested
[9] = test system: HAP1 cells expressing CDK7-C312S; assay: Cell cycle analysis; format: cell-based, human; settings: 72 hours
Method in brief: as §4

[10] = test system: Pol II CTD S2/S5/S7 phosphorylation; assay: Western blot of RNA Pol II CTD phosphorylation in HAP1 and Jurkat cells; format: cell-based, human; settings: up to 2 uM, combination with 250nM THZ531
Method in brief: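 HAP1 WT and CDK7-C312S cells were treated 24 h with compound at the indicated concentrations, alone or with 250nM CDK12/13 inhibitor co-treatment. Lysis was 30 min on ice in RIPA buffer (50mM Tris-HCl, 150 mM NaCl, 1% NP-40, 0.5% deoxycholate, 0.1% SDS, pH 7.4) with protease/phosphatase inhibitors and nuclease. Pol II CTD phospho-serine marks were immunoblotted and detected with infrared-labelled secondary antibodies (1:10,000).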

WT HAP1 cells = assay: RNA sequencing, differential expression and Jaccard analysis in HAP1 WT cells; format: cell-based, human; settings: WT HAP1, 500nM, 24 hr, log2 fold change >1.5
Method in brief: as §5

CDK9/CycT1 = CDK9/CycT1 (Homo sapiens, UniProt P50750); assay: Adapta Eu kinase assay, Km ATP; format: biochemical; settings: read-out: IC50 CDK9
CDK9/CycT1, sequence (P50750 whole entry): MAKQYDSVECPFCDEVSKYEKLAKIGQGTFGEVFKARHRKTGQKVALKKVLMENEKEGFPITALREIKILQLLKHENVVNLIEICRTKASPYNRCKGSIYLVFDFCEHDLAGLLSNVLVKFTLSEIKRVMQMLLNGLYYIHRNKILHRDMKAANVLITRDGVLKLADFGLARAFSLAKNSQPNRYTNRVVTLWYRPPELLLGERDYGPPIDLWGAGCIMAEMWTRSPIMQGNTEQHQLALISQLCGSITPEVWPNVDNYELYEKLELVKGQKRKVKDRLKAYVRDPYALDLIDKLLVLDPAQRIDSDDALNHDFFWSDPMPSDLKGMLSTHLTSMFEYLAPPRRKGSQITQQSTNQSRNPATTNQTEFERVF
CDK9/CycT1, sequence (O60563 whole entry partner): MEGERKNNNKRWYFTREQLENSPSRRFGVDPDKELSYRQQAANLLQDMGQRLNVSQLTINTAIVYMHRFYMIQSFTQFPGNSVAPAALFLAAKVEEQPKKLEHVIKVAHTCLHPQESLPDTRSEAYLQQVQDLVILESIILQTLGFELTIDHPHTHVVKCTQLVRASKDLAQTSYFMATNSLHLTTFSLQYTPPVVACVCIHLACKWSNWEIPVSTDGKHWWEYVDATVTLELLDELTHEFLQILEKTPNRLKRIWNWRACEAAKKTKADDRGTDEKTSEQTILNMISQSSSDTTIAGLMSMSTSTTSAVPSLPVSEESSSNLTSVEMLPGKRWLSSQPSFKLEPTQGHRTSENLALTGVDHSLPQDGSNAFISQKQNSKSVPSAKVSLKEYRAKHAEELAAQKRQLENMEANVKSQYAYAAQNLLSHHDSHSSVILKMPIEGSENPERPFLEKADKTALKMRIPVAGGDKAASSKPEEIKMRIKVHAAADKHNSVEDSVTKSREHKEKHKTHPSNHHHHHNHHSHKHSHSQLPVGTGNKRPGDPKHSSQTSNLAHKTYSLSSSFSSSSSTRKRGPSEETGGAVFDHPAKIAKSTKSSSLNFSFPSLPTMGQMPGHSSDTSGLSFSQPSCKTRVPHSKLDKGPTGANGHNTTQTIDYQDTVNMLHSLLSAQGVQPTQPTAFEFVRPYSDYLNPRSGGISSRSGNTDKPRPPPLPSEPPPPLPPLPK

CDK7 C312S = format: cell-based, Human
Method in brief: as §3

[11] = test system: CDK7-cyclin H-MAT1 trimeric complex; assay: Mass spectrometry analysis of covalent labeling of recombinant CAK complex; format: binding; settings: recombinant complex incubated 4 hours at 37 °C
Method in brief: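 Recombinant CAK complex (CDK7/cyclin H/MNAT1) was incubated with test compound or DMSO for 4 h at 37 °C and resolved by SDS-PAGE, then analysed by nanoLC/MS. Two unlabeled, non-cysteine CDK7 peptides served for normalization. For CE-MS, treated complex was denatured (0.1% Rapigest final), reduced (10 mM DTT), alkylated (22.5 mM iodoacetamide) and trypsin-digested overnight at 37 °C.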

CDK7/Mat1/CycH = CDK7/Mat1/CycH (Homo sapiens, UniProt P50613); assay: Adapta Eu fixed time point in vitro kinase assay, Km ATP; format: biochemical
CDK7/Mat1/CycH, sequence (P50613 whole entry): as the sequence (P50613 whole entry) above
CDK7/Mat1/CycH, sequence (P51946 whole entry partner): as the sequence (P51946 whole entry partner) above
CDK7/Mat1/CycH, sequence (P51948 whole entry partner): as the sequence (P51948 whole entry partner) above

CDK13 = settings: ATP 1mM, at the concentrations tested
PARP cleavage = assay: Western blot for PARP cleavage; format: cell-based, human; settings: HAP1, all conditions up to 2 μM and 48 hours
CDK7 [12] = target: CDK7 (Homo sapiens, UniProt P50613); assay: Radioactive in vitro kinase assay at 1 mM ATP; format: biochemical; settings: read-out: IC50 for CDK7; ATP concentration of 1mM
CDK7 (Homo sapiens, UniProt P50613), sequence (P50613 2-346): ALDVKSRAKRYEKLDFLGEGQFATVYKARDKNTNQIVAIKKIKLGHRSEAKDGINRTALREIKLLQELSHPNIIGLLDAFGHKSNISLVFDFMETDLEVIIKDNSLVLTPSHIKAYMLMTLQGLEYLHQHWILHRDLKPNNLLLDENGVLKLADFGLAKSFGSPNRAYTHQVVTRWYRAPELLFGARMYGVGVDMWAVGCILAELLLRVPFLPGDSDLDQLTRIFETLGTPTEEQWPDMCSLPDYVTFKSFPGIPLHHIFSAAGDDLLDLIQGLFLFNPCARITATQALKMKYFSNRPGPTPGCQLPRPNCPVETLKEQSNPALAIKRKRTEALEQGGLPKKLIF
CDK7 (Homo sapiens, UniProt P50613), sequence (P51946 whole entry partner): as the sequence (P51946 whole entry partner) above
CDK7 (Homo sapiens, UniProt P50613), sequence (P51948 whole entry partner): as the sequence (P51948 whole entry partner) above

CDK2/CycA = CDK2/CycA (Homo sapiens, UniProt P24941); assay: Z'LYTE kinase assay, Km ATP; format: biochemical; settings: read-out: IC50 CDK2

In the case of `CN(C)C/C=C/C(=O)Nc1ccc(C(=O)Nc2cccc(Nc3ncc(Cl)c(-c4c[nH]c5ccccc45)n3)c2)cc1` [THZ1, reference compound], the “maximal inhibition of proliferation” value (Jurkat cells) was “inhibit proliferation to zero”, the “cell death by LIVE/DEAD dye” value (HAP1 cells [1]) was “induced substantially more cell death than YKL-5-124” and the “effect on pulldown of cyclin K- CDK12/13” value (cyclin K- CDK12/13) was “bound to both CDK7 and CDK12/13”. For the same compound, the “time required for equivalent engagement of CDK7 (>50%)” value (CDK7-cyclin H [2]; HAP1 cells) was “twice as long”, the GRmax (HAP1 cells [3]) was “negative” and the “GRmax in CDK7-C312S cells” value [4] was “unchanged”.
For `CCC(=O)Nc1ccc(C(=O)Nc2n[nH]c3c2CN(C(=O)N[C@H](CN(C)C)c2ccccc2)C3(C)C)cc1` [YKL-5-167, (S)-N-(2-(dimethylamino)-1-phenylethyl)-6,6-dimethyl-3-(4-propionamidobenzamido)-4,6-dihydropyrrolo[3,4-c]pyrazole-5(1H)-carboxamide], the “CDK7 engagement in KiNativ” value (CDK7 [5]) was “only weakly engaged”, the “time required for equivalent engagement of CDK7 (>50%)” value (CDK7-cyclin H [2]; HAP1 cells) was 6 h and the “fold less effective as a competitor for CDK7-cyclin H” value (CDK7-cyclin H [2]; relative to YKL-5-124) was 100 fold. For the same compound, the “activity as competitor following washout” value (CDK7-cyclin H [2]; washout after 3-hour treatment) was “inactive following washout”, the “fold higher concentrations required to function as a competitor” value (CDK7-cyclin H [6]) was 10 fold and the “effect on CDK1 T-loop phosphorylation” value (phospho-CDK1(T161)) was “no detectable effect”. The “effect on CDK2 T-loop phosphorylation” value (CDK2(T160)) was “no detectable effect”, the “inhibition of phosphorylation of RNA polymerase II substrate” value (CDK7 [7]) was “little or no inhibition” and the “effect on cell cycle distribution” value (HAP1 cells [8]) was “no effect on cell cycle distribution”.
For `CN(C)C/C=C/C(=O)Nc1ccc(C(=O)N2CCC[C@@H](Nc3ncc(Cl)c(-c4c[nH]c5ccccc45)n3)C2)cc1` [THZ531], the “times more potent on CDK12/13 than CDK7” value (CDK12/13) is listed as “approximately 20 times”.
In the case of `C=CC(=O)Nc1ccc(C(=O)Nc2n[nH]c3c2CN(C(=O)N[C@H](CN(C)C)c2ccccc2)C3(C)C)cc1` [YKL-5-124, (S)-3-(4-acrylamidobenzamido)-N-(2-(dimethylammo)-1-phenylethyl)-6,6-dimethyl-4,6-dihydropyrrolo[3,4-c]pyrazole-5(1H)-carboxamide], the “CDK7 bound (block of desthiobiotin-ATP probe)” value (CDK7 [5]) was “more than 65%”, the “maximal inhibition of proliferation (residual, of the original cell count)” value (Jurkat cells) was at most 20% and the “cell death by LIVE/DEAD dye” value (HAP1 cells [1]) was “substantially reduced in CDK7-C312S cells”. The “number of differentially expressed genes” value (CDK7-C312S cells) was 583 genes, the pKi (CDK7/CycH/Mat1; 1 mM ATP, 2-step inactivation model) was 8.72 and the “covalently modifies CDK7 times faster than THZ1” value (CDK7/CycH/Mat1; ratio of kinact values) was “approximately 11 times”. The “inhibition of CDK12” value (CDK12) was “no inhibition”, the “effect on cell cycle distribution in CDK7-C312S cells” value [9] was “cell cycle distribution was not affected” and the “effect on phosphorylation of S5 and other Pol II CTD serine residues” value [10] was “no effect”. The “effect on pulldown of cyclin K- CDK12/13” value (cyclin K- CDK12/13) was “no effect”, the “reduction of CDK7-cyclin H binding to bioTHZ1” value (CDK7-cyclin H [2]; 100 nM, 30 min) was over 50% and the “concentration that blocked pulldown of CDK7-cyclin H” value (CDK7-cyclin H [2]; HAP1 cells, 6 hours) was “about 30 nM”. The “lowest concentration with engagement of CDK7 three hours after washout” value (CDK7-cyclin H [2]; washout after 3-hour treatment) was 125 nM, the “number of differentially expressed genes” value (WT HAP1 cells) was 1452 genes and the pIC50 (CDK9/CycT1) was 5.52. For the same compound, the “inhibitory activity in the in vitro kinase assay with C312S mutant” value (CDK7 C312S) was “abolished the inhibitory activity”, the “time to inhibition of T-loop phosphorylation” value (phospho-CDK1(T161); HAP1, 2μM) was at most 12 h and the “effect on CDK1 T-loop phosphorylation” value (phospho-CDK1(T161)) was “inhibited CDK1 T-loop phosphorylation”. The “concentration for reduced CDK1/2 activation” value (phospho-CDK1(T161); HAP1 and Jurkat cells) was “exceeding 1 μM”, the “efficiency of covalent labeling of CDK7” value [11] was “approximately 99%” and the “selectivity for CDK7 than CDK9 and CDK2” value (CDK7/Mat1/CycH) was 100 fold. For the same compound, the pIC50 (CDK7/Mat1/CycH; read-out: IC50 CDK7/Mat1/CycH, fixed time point, Km ATP) was 8.01, the “concentration at which strong anti-proliferative effects begin” value (HAP1 cells [3]; HAP1 and Jurkat cells) was 100 nM and the GRmax (HAP1 cells [3]) was “zero”. The “inhibition of CDK13” value (CDK13) was “no inhibition”, the “GR50 fold higher in CDK7-C312S than in wild-type cells” value ([4]; HAP1, 72 hours) was “at least 150 fold” and the “GRmax in CDK7-C312S cells” value [4] was “too high to be estimated accurately”. For the same compound, the “PARP cleavage / apoptosis” value (PARP cleavage) was “apoptosis was not induced”, the pIC50 (CDK7 [12]) was 7.27 and the “effect on cell cycle distribution” value (HAP1 cells [8]) was “dose-dependent increase in G1 and G2/M phase cells and a corresponding loss of S phase cells”. The pIC50 (CDK2/CycA) was 5.89.
